According to ChEMBL document CHEMBL1681746, “N-benzylimidazole carboxamides as potent, orally active stearoylCoA desaturase-1 inhibitors” (Bioorg Med Chem Lett, 2011):

Tests used:
Cytochrome P450 1A2 = target: T1, Cytochrome P450 1A2 (Homo sapiens, UniProt P05177); experiment: Inhibition of CYP1A2; assay type: ADME
T1 sequence (P05177 whole entry): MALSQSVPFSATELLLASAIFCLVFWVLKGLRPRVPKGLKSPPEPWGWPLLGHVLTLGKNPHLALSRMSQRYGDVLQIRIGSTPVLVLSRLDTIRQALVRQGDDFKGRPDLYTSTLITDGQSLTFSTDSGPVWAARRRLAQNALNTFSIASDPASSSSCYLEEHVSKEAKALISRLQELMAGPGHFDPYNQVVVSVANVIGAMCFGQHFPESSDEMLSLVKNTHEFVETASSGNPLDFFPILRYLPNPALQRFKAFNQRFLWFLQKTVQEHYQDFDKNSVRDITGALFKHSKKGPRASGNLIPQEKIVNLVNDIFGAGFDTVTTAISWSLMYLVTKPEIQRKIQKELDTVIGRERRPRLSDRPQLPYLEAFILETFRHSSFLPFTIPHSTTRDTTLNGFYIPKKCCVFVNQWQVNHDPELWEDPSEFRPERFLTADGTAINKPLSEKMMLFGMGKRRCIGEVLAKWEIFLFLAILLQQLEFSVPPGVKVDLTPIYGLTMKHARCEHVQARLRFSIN

Acyl-CoA desaturase 1 [1] = target: T2, Acyl-CoA desaturase 1 (Rattus norvegicus, UniProt P07308); experiment: Inhibition of rat liver SCD1 using [3H]-stearoylCoA
T2 sequence (P07308 whole entry): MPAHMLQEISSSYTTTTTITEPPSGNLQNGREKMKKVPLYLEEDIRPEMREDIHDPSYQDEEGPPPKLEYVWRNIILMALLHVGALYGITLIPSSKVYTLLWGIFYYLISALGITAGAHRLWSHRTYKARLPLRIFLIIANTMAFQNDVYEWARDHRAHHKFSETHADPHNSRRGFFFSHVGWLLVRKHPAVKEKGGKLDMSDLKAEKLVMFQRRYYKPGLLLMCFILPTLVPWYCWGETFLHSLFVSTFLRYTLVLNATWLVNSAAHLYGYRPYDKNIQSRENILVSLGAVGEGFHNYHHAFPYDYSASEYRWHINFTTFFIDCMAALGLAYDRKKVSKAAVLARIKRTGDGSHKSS

[2] = Intrinsic clearance in rat liver microsomes assessed per mg of protein; assay type: ADME, Microsome
[3] = Intrinsic clearance in human liver microsomes assessed per mg of protein; assay type: ADME, Microsome
[4] = Clearance in rat; assay type: ADME, organism-based; conditions: in vivo
[5] = Volume of distribution at steady state in rat; assay type: ADME, organism-based; conditions: in vivo, read-out: Vdss
[6] = Half life in po dosed in rat; assay type: ADME, organism-based; conditions: in vivo
[7] = Oral bioavailability in rat; assay type: ADME, organism-based; conditions: in vivo
Cytochrome P450 2C9 = Cytochrome P450 2C9 (Homo sapiens, UniProt P11712); experiment: Inhibition of CYP2C9; assay type: ADME
Cytochrome P450 2D6 = Cytochrome P450 2D6 (Homo sapiens, UniProt P10635); experiment: Inhibition of CYP2D6; assay type: ADME
Cytochrome P450 3A4 = Cytochrome P450 3A4 (Homo sapiens, UniProt P08684); experiment: Inhibition of CYP3A4; assay type: ADME
Cytochrome P450 2C19 = Cytochrome P450 2C19 (Homo sapiens, UniProt P33261); experiment: Inhibition of CYP2C19; assay type: ADME
[8] = target: Voltage-gated inwardly rectifying potassium channel KCNH2 (Homo sapiens, UniProt Q12809); experiment: Inhibition of human ERG by patch clamp assay
[9] = Genotoxicity in Salmonella Typhimurium by Ames test; assay type: toxicity; conditions: salmonella enterica subsp. enterica serovar typhimurium
Plasma [10] = experiment: Drug level in Sprague-Dawley rat plasma at 1 mg/kg, po; assay type: ADME, organism-based; parameters: dose 1 mg/kg, route oral; conditions: in vivo
In short: (§1)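 Sprague–Dawley rats, n = 8 per dose group, fasted 20 h, then LEFA diet 24 h. Next day given po doses of 1, 10 or 30 mg/kg in 0.5% methylcellulose. Total drug concentration measured in plasma sampled 3 h post dose.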

Plasma [11] = experiment: Free plasma concentration in Sprague-Dawley rat plasma at 1 mg/kg, po; assay type: ADME, organism-based; parameters: dose 1 mg/kg, route oral; conditions: in vivo
Plasma [12] = experiment: Drug level in Sprague-Dawley rat plasma at 10 mg/kg, po; assay type: ADME, organism-based; parameters: dose 10 mg/kg, route oral; conditions: in vivo; in short: as §1
Plasma [13] = experiment: Free plasma concentration in Sprague-Dawley rat plasma at 10 mg/kg, po; assay type: ADME, organism-based; parameters: dose 10 mg/kg, route oral; conditions: in vivo
Plasma [14] = experiment: Drug level in Sprague-Dawley rat plasma at 30 mg/kg, po; assay type: ADME, organism-based; parameters: dose 30 mg/kg, route oral; conditions: in vivo; in short: as §1
Plasma [15] = experiment: Free plasma concentration in Sprague-Dawley rat plasma at 30 mg/kg, po; assay type: ADME, organism-based; parameters: dose 30 mg/kg, route oral; conditions: in vivo
Rattus norvegicus [16] = experiment: Reduction of desaturation index in low essential fatty acid diet model of Sprague-Dawley rat plasma at 30 mg/kg, po after 3 hrs; assay type: functional; parameters: scale not given: the % may be the effect or the level left
In short: (§2)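 Sprague–Dawley rats, n = 8 per dose group, fasted 20 h, then fed low essential fatty acid (LEFA) diet for 24 h. Next day dosed po in 0.5% methylcellulose vehicle. Plasma taken 3 h post dose. Stearic and oleic acid extracted from plasma and quantitated by LC/MS. DI = total oleic:stearic acid ratio; % reduction relative to vehicle group.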

Rattus norvegicus [17] = experiment: Reduction of desaturation index in low essential fatty acid diet model of Sprague-Dawley rat plasma at 10 mg/kg, po after 3 hrs; assay type: functional; parameters: scale not given: the % may be the effect or the level left; in short: as §2
Rattus norvegicus [18] = experiment: Reduction of desaturation index in low essential fatty acid diet model of Sprague-Dawley rat plasma at 1 mg/kg, po after 3 hrs; assay type: functional; parameters: scale not given: the % may be the effect or the level left; in short: as §2
Rattus norvegicus [19] = experiment: Reduction of desaturation index in po dosed low essential fatty acid diet model of Sprague-Dawley rat plasma after 3 hrs; assay type: functional, organism-based; in short: as §2
Rattus norvegicus [20] = experiment: Toxicity in low essential fatty acid diet model of Sprague-Dawley rat ocular tissue assessed as red eye formation at 1 to 30 mg/kg, po after 27 hrs; assay type: organism-based; parameters: dose 1-30 mg/kg, route oral; conditions: in vivo
In short: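 LEFA-diet Sprague–Dawley rats (n = 8/group) dosed po in 0.5% methylcellulose with plasma sampled at 3 h. Animals then held for observation. Ocular tissues (red eyes) assessed at 27 h post-dose.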

Acyl-CoA desaturase 1 [21] = target: T2, Acyl-CoA desaturase 1; experiment: Inhibition of rat liver SCD1 assessed as formation of deuterated oleoylCoA by HTMS assay
In short: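 Rat liver microsomes as enzyme source. RapidFire high-throughput mass spectrometry quantitates deuterated oleoylCoA formed from deuterated stearoylCoA substrate.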

Stearoyl-CoA desaturase = target: T3, Stearoyl-CoA desaturase (Homo sapiens, UniProt O00767); experiment: Inhibition of human SCD1
T3 sequence (O00767 whole entry): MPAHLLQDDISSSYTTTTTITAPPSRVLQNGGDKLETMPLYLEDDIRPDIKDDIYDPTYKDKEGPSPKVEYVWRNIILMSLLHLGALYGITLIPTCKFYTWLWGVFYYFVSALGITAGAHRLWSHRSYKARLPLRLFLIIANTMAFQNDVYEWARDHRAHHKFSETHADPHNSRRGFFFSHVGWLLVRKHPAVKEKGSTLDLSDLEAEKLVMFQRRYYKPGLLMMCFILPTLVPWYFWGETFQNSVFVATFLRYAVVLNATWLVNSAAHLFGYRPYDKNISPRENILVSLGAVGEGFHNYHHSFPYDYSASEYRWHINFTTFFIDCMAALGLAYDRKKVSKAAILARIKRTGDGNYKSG
In short: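 Orthogonal assay using tritiated stearoylCoA substrate and human liver microsomes as enzyme source; IC₅₀ determined.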

[22] = Apparent permeability of the compound by PAMPA; assay type: ADME
CYP1A2 = target: T4, CYP1A2 (Homo sapiens, UniProt P05177); experiment: Inhibition of CYP1A2 at 3 uM; assay type: ADME
T4 sequence (P05177 whole entry): T1 sequence (P05177 whole entry)
In short: (§3)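 Percent inhibition of each CYP isoform (1A2, 2C9, 2D6, 3A4) measured at […] test concentration.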

CYP2C9 = CYP2C9 (Homo sapiens, UniProt P11712); experiment: Inhibition of CYP2C9 at 3 uM; assay type: ADME; in short: as §3
CYP2D6 = CYP2D6 (Homo sapiens, UniProt P10635); experiment: Inhibition of CYP2D6 at 3 uM; assay type: ADME; in short: as §3
CYP3A4 = CYP3A4 (Homo sapiens, UniProt P08684); experiment: Inhibition of CYP3A4 at 3 uM; assay type: ADME; in short: as §3
hERG = hERG (Homo sapiens, UniProt Q12809); experiment: Displacement of [3H]-dofetilide from human ERG at 10 uM; conditions: probe [3H]-dofetilide
In short: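 Dofetilide binding assay; percent inhibition measured at […] test concentration.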

Sequence of Cytochrome P450 3A4 (P08684 whole entry): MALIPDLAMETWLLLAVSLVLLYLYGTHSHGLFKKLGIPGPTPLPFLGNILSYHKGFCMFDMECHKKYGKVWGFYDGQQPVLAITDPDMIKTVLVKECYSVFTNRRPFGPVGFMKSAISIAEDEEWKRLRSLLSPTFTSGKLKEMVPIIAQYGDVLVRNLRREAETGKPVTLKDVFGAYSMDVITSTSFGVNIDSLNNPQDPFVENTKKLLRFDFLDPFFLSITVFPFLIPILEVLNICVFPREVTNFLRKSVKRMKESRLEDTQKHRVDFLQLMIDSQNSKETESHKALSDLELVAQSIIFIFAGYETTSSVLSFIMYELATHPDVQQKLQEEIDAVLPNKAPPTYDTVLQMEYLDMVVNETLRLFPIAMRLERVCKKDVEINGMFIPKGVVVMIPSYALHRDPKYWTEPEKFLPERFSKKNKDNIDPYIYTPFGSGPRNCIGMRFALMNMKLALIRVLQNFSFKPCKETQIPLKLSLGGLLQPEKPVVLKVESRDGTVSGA
Sequence of CYP3A4 (P08684 whole entry): as above
Sequence of Cytochrome P450 2C19 (P33261 whole entry): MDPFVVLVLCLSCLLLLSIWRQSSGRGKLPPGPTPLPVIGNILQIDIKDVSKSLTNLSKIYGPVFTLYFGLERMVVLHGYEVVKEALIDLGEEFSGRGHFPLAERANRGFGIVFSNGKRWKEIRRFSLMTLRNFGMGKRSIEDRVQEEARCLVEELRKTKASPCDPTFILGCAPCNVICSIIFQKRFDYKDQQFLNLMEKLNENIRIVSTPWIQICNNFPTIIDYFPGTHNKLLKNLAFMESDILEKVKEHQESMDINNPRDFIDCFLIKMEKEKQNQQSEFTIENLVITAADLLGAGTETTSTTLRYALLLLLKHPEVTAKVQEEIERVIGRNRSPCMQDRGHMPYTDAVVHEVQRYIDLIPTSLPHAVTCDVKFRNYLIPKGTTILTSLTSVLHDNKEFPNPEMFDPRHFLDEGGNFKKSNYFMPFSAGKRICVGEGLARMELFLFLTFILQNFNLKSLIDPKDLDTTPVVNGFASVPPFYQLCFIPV
Sequence of CYP2C9 (P11712 whole entry): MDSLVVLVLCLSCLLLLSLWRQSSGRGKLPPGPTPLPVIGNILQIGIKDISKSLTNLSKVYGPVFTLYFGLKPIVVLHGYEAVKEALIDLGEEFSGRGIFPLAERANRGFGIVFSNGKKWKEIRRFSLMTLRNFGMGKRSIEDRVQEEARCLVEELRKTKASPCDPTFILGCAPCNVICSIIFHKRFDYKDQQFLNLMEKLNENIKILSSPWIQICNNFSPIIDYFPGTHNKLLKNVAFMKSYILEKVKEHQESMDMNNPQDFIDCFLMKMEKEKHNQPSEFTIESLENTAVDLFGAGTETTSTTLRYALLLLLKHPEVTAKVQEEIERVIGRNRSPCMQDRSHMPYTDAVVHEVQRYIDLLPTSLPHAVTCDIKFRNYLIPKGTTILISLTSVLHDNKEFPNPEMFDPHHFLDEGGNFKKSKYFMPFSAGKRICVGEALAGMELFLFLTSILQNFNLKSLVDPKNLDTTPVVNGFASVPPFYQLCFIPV
Sequence of Cytochrome P450 2C9 (P11712 whole entry): as above
Sequence of Cytochrome P450 2D6 (P10635 whole entry): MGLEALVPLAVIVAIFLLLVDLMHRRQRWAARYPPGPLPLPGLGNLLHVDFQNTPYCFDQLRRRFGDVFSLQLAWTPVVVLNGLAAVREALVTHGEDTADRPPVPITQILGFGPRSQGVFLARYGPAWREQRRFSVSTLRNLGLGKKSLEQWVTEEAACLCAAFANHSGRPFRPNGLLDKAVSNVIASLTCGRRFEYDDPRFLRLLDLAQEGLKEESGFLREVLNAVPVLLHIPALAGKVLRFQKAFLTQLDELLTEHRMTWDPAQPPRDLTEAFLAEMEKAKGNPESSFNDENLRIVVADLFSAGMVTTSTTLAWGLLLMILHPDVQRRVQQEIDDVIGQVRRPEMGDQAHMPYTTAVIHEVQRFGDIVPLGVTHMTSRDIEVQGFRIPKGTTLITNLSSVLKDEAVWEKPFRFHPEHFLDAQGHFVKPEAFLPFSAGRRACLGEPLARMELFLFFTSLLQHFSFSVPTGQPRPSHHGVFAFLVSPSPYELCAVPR
Sequence of CYP2D6 (P10635 whole entry): as above
Sequence of hERG (Q12809 whole entry): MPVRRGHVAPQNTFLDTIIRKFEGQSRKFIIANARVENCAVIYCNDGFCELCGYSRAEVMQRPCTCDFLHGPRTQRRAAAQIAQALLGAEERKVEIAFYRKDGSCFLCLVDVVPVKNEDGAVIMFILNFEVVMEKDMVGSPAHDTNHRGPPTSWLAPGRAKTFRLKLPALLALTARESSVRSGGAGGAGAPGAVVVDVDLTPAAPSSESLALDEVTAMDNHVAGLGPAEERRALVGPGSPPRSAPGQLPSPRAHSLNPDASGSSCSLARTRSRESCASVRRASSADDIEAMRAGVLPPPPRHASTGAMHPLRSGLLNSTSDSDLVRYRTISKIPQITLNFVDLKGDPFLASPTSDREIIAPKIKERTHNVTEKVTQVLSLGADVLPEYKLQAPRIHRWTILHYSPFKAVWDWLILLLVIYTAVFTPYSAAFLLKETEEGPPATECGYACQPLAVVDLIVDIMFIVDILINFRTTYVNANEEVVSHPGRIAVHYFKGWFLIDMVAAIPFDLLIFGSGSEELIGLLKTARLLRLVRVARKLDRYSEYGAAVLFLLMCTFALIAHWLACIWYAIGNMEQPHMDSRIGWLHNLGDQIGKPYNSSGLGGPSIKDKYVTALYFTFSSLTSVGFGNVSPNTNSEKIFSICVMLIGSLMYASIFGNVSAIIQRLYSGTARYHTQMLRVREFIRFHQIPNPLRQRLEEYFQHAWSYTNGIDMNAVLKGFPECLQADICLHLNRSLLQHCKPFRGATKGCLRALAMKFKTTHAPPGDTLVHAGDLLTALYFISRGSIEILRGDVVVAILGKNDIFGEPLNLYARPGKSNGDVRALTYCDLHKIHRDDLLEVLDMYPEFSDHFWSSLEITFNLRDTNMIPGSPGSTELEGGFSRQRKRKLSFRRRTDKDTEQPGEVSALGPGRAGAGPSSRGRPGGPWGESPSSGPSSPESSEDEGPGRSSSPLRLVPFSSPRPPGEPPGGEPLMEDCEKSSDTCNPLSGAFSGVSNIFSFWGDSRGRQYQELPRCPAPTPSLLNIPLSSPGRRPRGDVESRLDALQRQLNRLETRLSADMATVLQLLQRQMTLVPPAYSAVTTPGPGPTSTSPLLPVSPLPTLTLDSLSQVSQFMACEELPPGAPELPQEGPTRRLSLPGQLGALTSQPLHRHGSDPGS
Sequence of Voltage-gated inwardly rectifying potassium channel KCNH2 (Q12809 whole entry): as above

Work on `Cc1c(C(=O)Nc2ccn(C)n2)ncn1Cc1cccc(C(F)(F)F)c1` yielded an IC50 (Cytochrome P450 1A2) of over 30 µM, an IC50 (Acyl-CoA desaturase 1 [1]) of 0.0118 µM and a microsomal CLint [2] of under 18 µL/min/mg. It also gave a microsomal CLint [3] of under 8 µL/min/mg, a clearance [4] of 2.58 L/h/kg and a Vd [5] of 4.5 L/kg. For the same compound, the half-life [6] was 2.3 h, the bioavailability [7] was 52% and the IC50 (Cytochrome P450 2C9) was over 30 µM. The IC50 (Cytochrome P450 2D6) was over 30 µM, the IC50 (Cytochrome P450 3A4) was over 30 µM and the IC50 (Cytochrome P450 2C19) was over 30 µM. For the same compound, the IC50 [8] was 28.9 µM, the Activity [9] was “Non-toxic” and the Drug uptake (Plasma [10]) was 56.8 ng/mL. For the same compound, the “Cp(f)” value (Plasma [11]) was 0.0176 µM, the Drug uptake (Plasma [12]) was 1703 ng/mL and the “Cp(f)” value (Plasma [13]) was 0.5335 µM. The Drug uptake (Plasma [14]) was 6491 ng/mL, the “Cp(f)” value (Plasma [15]) was 2.035 µM and the Activity (Rattus norvegicus [16]) was 84%. For the same compound, the Activity (Rattus norvegicus [17]) was 85%, the Activity (Rattus norvegicus [18]) was 55% and the Activity (Rattus norvegicus [19]) was “Dose-dependent effect”. The Activity (Rattus norvegicus [20]) was “Toxic”.

Work on `Cn1ccc(NC(=O)c2cn(Cc3cccc(Cl)c3)cn2)n1` yielded an IC50 (Acyl-CoA desaturase 1 [1]) of 0.057 µM.

`Cc1c(C(=O)N=C(N)N)ncn1Cc1ccc(Cl)cc1` gave an IC50 (Acyl-CoA desaturase 1 [21]) of 0.068 µM, an IC50 (Acyl-CoA desaturase 1 [1]) of 0.094 µM and an IC50 (Stearoyl-CoA desaturase) of 0.217 µM. For the same compound, the Papp [22] was 26 nm/s, the microsomal CLint [2] was 74.1 µL/min/mg and the microsomal CLint [3] was 15.5 µL/min/mg. The inhibition at 3 µM (CYP1A2) was under 1%, the inhibition at 3 µM (CYP2C9) was under 1% and the inhibition at 3 µM (CYP2D6) was under 1%. For the same compound, the inhibition at 3 µM (CYP3A4) was under 1% and the inhibition at 10 µM (hERG) was 64%.

With `Cn1ccc(NC(=O)c2cn(Cc3ccc(Cl)c(C(F)(F)F)c3)nn2)n1` the IC50 (Acyl-CoA desaturase 1 [1]) was 0.033 µM, the microsomal CLint [3] was under 8 µL/min/mg and the clearance [4] was 38.5 L/h/kg. It also gave a Vd [5] of 10.2 L/kg.

For `Cn1ccc(NC(=O)c2cn(Cc3ccc(Cl)c(C(F)(F)F)c3)cn2)n1`, the IC50 (Acyl-CoA desaturase 1 [1]) was 0.016 µM.

With `Cn1ccc(NC(=O)c2cn(CC3(CC4CC4)CCC3)cn2)n1` the IC50 (Acyl-CoA desaturase 1 [1]) was 0.101 µM.

Work on `Cn1ccc(NC(=O)c2cn(Cc3cccc(OC(F)(F)F)c3)cn2)n1` yielded an IC50 (Acyl-CoA desaturase 1 [1]) of 0.032 µM and an IC50 (Stearoyl-CoA desaturase) of 0.088 µM.

In the case of `Cn1ccc(NC(=O)c2cn(CCc3ccccc3Cl)cn2)n1`, the IC50 (Acyl-CoA desaturase 1 [1]) is reported as 0.126 µM.

For `CC(=O)NCCNC(=O)c1cn(Cc2ccc(F)c(C(F)(F)F)c2)cn1`, the IC50 (Acyl-CoA desaturase 1 [1]) was 2.75 µM.

`Cn1ccc(NC(=O)c2ccn(Cc3cccc(C(F)(F)F)c3)n2)n1` showed an IC50 (Acyl-CoA desaturase 1 [1]) of 2.14 µM.

With `Cn1cnc(NC(=O)c2cn(Cc3ccc(Cl)c(C(F)(F)F)c3)cn2)n1` the IC50 (Acyl-CoA desaturase 1 [1]) was 0.063 µM.

`Cn1ncc(NC(=O)c2cn(Cc3cccc(C(F)(F)F)c3)cn2)n1` gave an IC50 (Acyl-CoA desaturase 1 [1]) of 0.025 µM.

For `Cn1ccc(NC(=O)c2cnn(Cc3ccc(Cl)c(C(F)(F)F)c3)c2)n1`, the IC50 (Acyl-CoA desaturase 1 [1]) was 0.063 µM, the microsomal CLint [3] was 25.9 µL/min/mg and the clearance [4] was 1.8 L/h/kg. The Vd [5] was 0.7 L/kg, the half-life [6] was 1.3 h and the bioavailability [7] was 66%.

`Cn1ccc(NC(=O)c2ncn(Cc3cccc(C(F)(F)F)c3)n2)n1` gave an IC50 (Acyl-CoA desaturase 1 [1]) of 0.113 µM.

In the case of `Cn1ccc(NC(=O)c2cn(Cc3cccc(C(F)(F)F)c3)cn2)n1`, the IC50 (Acyl-CoA desaturase 1 [1]) is reported as 0.011 µM, the microsomal CLint [3] is reported as under 8 µL/min/mg and the clearance [4] is reported as 27.8 L/h/kg. The Vd [5] was 8.1 L/kg.
